Source: the RNAGym collection of RNA variant scans (doi:10.1101/gad.245936.114)
This sample holds only a part of the variants without activity.

B1: tRNA (parent)
chain: CUCUCGGUAGCCAAGUUGGUUUAAGGCGCAAGACUUUAAUUUAUCACUACGAAAUCUUGAGAUCGGGCGUUCGACUCGCCCCCGGGAGAUUUUUUCCUCGAGCAA

Variants of: B1
Assay: nonsense suppression (GFP-seq) (ratio to wild type); higher = more function; SUP4oc tRNA, yeast GFP reporter sort-seq
In short: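 Nonsense suppression (GFPSEQ) is the median GFP/RFP ratio of each sorting bin, weighted by the variant's estimated share of cells in that bin and expressed relative to the unmutated parent tRNA. Yeast strains carried genome-integrated variants of an ochre-suppressor tRNA from a library with ~3% random mutations, plus a galactose-driven GFP ochre reporter and RFP, and were grown in raffinose/galactose medium containing 80 mg/L adenine. Cells were sorted into GFP/RFP bins, each bin was Illumina-sequenced (phred ≥30), and variants were kept only with ≥100 reads and ≥30 cells.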

Row | Variant | nonsense suppression
1 | C3U A54C | 0.079
2 | C1A U71C C77G | ≤ 0.026
3 | C1U G7U G15A U35A A62G | ≤ 0.026
4 | C1U A62G C80A | ≤ 0.026
5 | U2A C29U | 0.0437
6 | U2C A24C | 0.0326
7 | U2C U55C U58G | ≤ 0.026
8 | C3G A54C | 0.0677
9 | C3A G78A | 0.0776
10 | C3A G25C U63A | ≤ 0.026
11 | C3G A33U C34U A62G G67C | ≤ 0.026
12 | C1G U20G A23U C27A U76A G88U | ≤ 0.026
13 | U2A G15A G66C G85U | ≤ 0.026
14 | C1U C3U C12U | ≤ 0.026
15 | C1U G26A G69U C79U | ≤ 0.026
16 | C1A U17G U20G | ≤ 0.026
17 | U2G G28U U35C | ≤ 0.026
18 | U2G U58G C83G | ≤ 0.026
19 | C3U C27G | 0.0543
20 | C3U C80U | 0.0737
21 | U2C G26U U76A | ≤ 0.026
22 | C3U C72G | ≤ 0.026
23 | U2G G32C | ≤ 0.026
24 | U2C C5A C75U C83A | ≤ 0.026

Row | Variant | nonsense suppression
25 | U2G A14C G84C | ≤ 0.026
26 | C1A U21C G73A | ≤ 0.026
27 | U2A U22G C29A C34A | 0.221
28 | C3G G61C | 0.0292
29 | C1G A9G C11A U21A A30C G78A | ≤ 0.026
30 | U2A A30U | 0.031
31 | C3U G10C A23U C83G G85A A89U | ≤ 0.026
32 | U2C G6U C29U | ≤ 0.026
33 | C3G G28A U55C G86U G88U | ≤ 0.026
34 | U2C U4C A13G | 0.205
35 | C3G U8G U21C C34U | ≤ 0.026
36 | C3U A31G | 0.0805
37 | C3U A31U | ≤ 0.026
38 | C3A G18C G86A | ≤ 0.026
39 | C3U C5U | 0.158
40 | C3G A30G C34G U55G G69C C79A | ≤ 0.026
41 | U2C C56U | ≤ 0.026
42 | U2C C56A | ≤ 0.026
43 | U2C C56G | ≤ 0.026
44 | C3U G32A G67U G69C | ≤ 0.026
45 | U2A G65C | ≤ 0.026
46 | U2A U4A G7A | ≤ 0.026
47 | C3U G10C U17G U22A G25C | ≤ 0.026
48 | U2A A23C | ≤ 0.026

Row | Variant | nonsense suppression
49 | U2A A31U A33G U58A | ≤ 0.026
50 | U2G G19U A31U C83A G84A | ≤ 0.026
51 | C1U A23G C29U C64G | ≤ 0.026
52 | U2A G19C | ≤ 0.026
53 | C1U G32U U55A A62C G67C | ≤ 0.026
54 | U2A C27U A31G U57C | ≤ 0.026
55 | C1G A24U G28A A74C C81A A89G | ≤ 0.026
56 | U2C G86A | ≤ 0.026
57 | U2C A24G A31C A60C C82A G85C | ≤ 0.026
58 | C1U C34U G85C | ≤ 0.026
59 | C3A U70G | ≤ 0.026
60 | U2C G19C U35A | ≤ 0.026
61 | C3A U20C U55C | ≤ 0.026
62 | C1G A13U G25U G59C | ≤ 0.026
63 | C3U C68U | 0.201
64 | C1G C27A U55G | ≤ 0.026
65 | C3G G85U | 0.0369
66 | C1G A14U C77U | ≤ 0.026
67 | U2G G10A C11G U20G A33G | ≤ 0.026
68 | C1G A9C G18U U71G | ≤ 0.026
69 | C3G G7C U55A | ≤ 0.026
70 | C1A U16A G88C | ≤ 0.026
71 | C3G C11A C81G | ≤ 0.026
72 | C1G G61A G78U A87C | ≤ 0.026

Row | Variant | nonsense suppression
73 | U2A C34G G85C A89C | 0.25
74 | U2C U21C U57G | ≤ 0.026
75 | C3U G7A U17G | ≤ 0.026
76 | C1U G67C | ≤ 0.026
77 | U2C G18C G25U A54C U57C G61U U70G | ≤ 0.026
78 | C1A U35G | ≤ 0.026
79 | C3A C29A A54U | ≤ 0.026
80 | U2G A74C | ≤ 0.026
81 | C3U A13G C34G | 0.439
82 | U2C A60C C75U | ≤ 0.026
83 | C1U U55G U58G | ≤ 0.026
84 | C1U A14U | ≤ 0.026
85 | C3U G6U U22G C81G | ≤ 0.026
86 | U2A G84A A89G | ≤ 0.026
87 | C3U C29G C83G G88C | 0.993
88 | U2C C80A | ≤ 0.026
89 | C1U C3U C64G G69U | ≤ 0.026
90 | C1U C3A C29A | ≤ 0.026
91 | C1A G73A | 0.112
92 | C1U A14G A31G U58G | ≤ 0.026
93 | U2A C34A G78U G86U | ≤ 0.026
94 | C3U C75U | 0.539
95 | C3G C29G A54U | ≤ 0.026
96 | C3U G6U | 0.0343

Row | Variant | nonsense suppression
97 | U2C A13U | 0.0357
98 | C3G C77A C83A | ≤ 0.026
99 | C3G U4G | 0.0277
100 | C3G U4C | 0.399
101 | C3G A30G U58A | ≤ 0.026
102 | U2C A31G | 0.0356
103 | U2A A24G G25A | ≤ 0.026
104 | C1A U2G G19A G32C A89G | ≤ 0.026
105 | C1A U4G C11U | ≤ 0.026
106 | C3A U20G G28U U57C G61C A74U G78C C79A | ≤ 0.026
107 | U2C A31G C72U | ≤ 0.026
108 | C3G A9G G59U | ≤ 0.026
109 | U2C U20C | 0.0975
110 | C3A G65A C68U G86U | ≤ 0.026
111 | C3A U4A A62G | ≤ 0.026
112 | C1A G86C | ≤ 0.026
113 | C3G U20C | 0.0788
114 | C3U A24C | 0.0575
115 | C3G G15C U58G G88C | 0.344
116 | U2C G61C | 0.0279
117 | U2C G61U | 0.122
118 | U2G A23U | ≤ 0.026
119 | U2A G73A | 0.0508
120 | C1G A54C | 0.0309

Row | Variant | nonsense suppression
121 | C3G G78A | ≤ 0.026
122 | C3A G6A U71G | ≤ 0.026
123 | C1G U4G G78C | ≤ 0.026
124 | C1U G7A | ≤ 0.026
125 | C1G A31U G88A | ≤ 0.026
126 | C3A U22C G26U C80A | ≤ 0.026
127 | U2G U8A C12A A30G G59U G88C | ≤ 0.026
128 | C1A U8G C12U A14C G85U | ≤ 0.026
129 | C1U G66A | 0.254
130 | U2G G85A | ≤ 0.026
131 | U2G G85U | 0.0411
132 | C1U G26U C34G | ≤ 0.026
133 | C3U G6C A9U A13G A23G A60G G69C | ≤ 0.026
134 | C3A A33U | ≤ 0.026
135 | U2G U55C | 0.053
136 | U2G U55G | ≤ 0.026
137 | C3U A14G C80G | ≤ 0.026
138 | C1G G7A G66C A74C | ≤ 0.026
139 | U2G A87U | 0.655
140 | U2G C3U C27G G66A U70C | ≤ 0.026
141 | C3U C12G | ≤ 0.026
142 | C3U C12U | 0.039
143 | C1U U20A G73C | 0.722
144 | U2A A33G | ≤ 0.026

Row | Variant | nonsense suppression
145 | C1U A9U A24C A30U A33G | ≤ 0.026
146 | U2G C11A A74C G84C | ≤ 0.026
147 | C3G G84U | ≤ 0.026
148 | C1U G6A C64G | ≤ 0.026
149 | U2C C27A C82U | ≤ 0.026
150 | C3G U8G | ≤ 0.026
151 | U2C U63G G73A | ≤ 0.026
152 | C1U C5U U22C U63C | ≤ 0.026
153 | C3A C34A U58A | ≤ 0.026
154 | C1U C3A U8A U17C | ≤ 0.026
155 | U2A C29A C56A A60U | ≤ 0.026
156 | C3U A89C | 0.0874
157 | U2G C83G | ≤ 0.026
158 | C3U A23U A30C | ≤ 0.026
159 | C1U G78A | 0.0525
160 | C3G G59A G78U A87U | ≤ 0.026
161 | U2C | 0.185
162 | C3A G86C | ≤ 0.026
163 | U2C U21C | 0.203
164 | U2A A13U | 0.0284
165 | U2A A13C | ≤ 0.026
166 | U2C U17A | 0.0435
167 | U2A G61A | 0.0448
